# Data taken from paper PMC3815528 (Molecular nutrition & food research, 2013).
# Tests used:
# [1] = Metabolic profile of [6]-shogaol in mouse liver microsomes; type: in vitro ADME, CD-1 mouse; conditions: mouse liver microsomes 0.5 mg/mL, [6]-shogaol 50 µM, 30 min
# Summary of the method: (§1)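 Microsomes in 100 mM potassium phosphate buffer with an NADPH-regenerating system were preincubated 5 min at 37°C. Reaction was started with test compound (DMSO, final ≤1% v/v) and run 30 min at 37°C, then stopped with an equal volume of ice-cold acetonitrile containing 2% acetic acid. After centrifugation at 13,000g for 10 min, supernatant went to C18 HPLC with electrochemical array detection, read at the 300 mV channel.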
# [2] = Metabolic profile of [6]-shogaol in monkey liver microsomes; type: in vitro ADME, cynomolgus monkey; conditions: monkey liver microsomes 0.5 mg/mL, [6]-shogaol 50 µM, 30 min
# Summary of the method: as §1
# [3] = Metabolic profile of [6]-shogaol in rat liver microsomes; type: in vitro ADME, Sprague-Dawley rat; conditions: rat liver microsomes 0.5 mg/mL, [6]-shogaol 50 µM, 30 min
# Summary of the method: as §1
# [4] = Metabolic profile of [6]-shogaol in human liver microsomes; type: in vitro ADME; conditions: human liver microsomes 0.5 mg/mL, [6]-shogaol 50 µM, 30 min
# [5] = Metabolic profile of [6]-shogaol in dog liver microsomes; type: in vitro ADME, beagle dog; conditions: dog liver microsomes 0.5 mg/mL, [6]-shogaol 50 µM, 30 min
# Summary of the method: as §1
# [6] = Kinetic study of [6]-shogaol metabolism to M6 in human liver microsomes; type: in vitro ADME; conditions: probe [6]-shogaol (substrate)
# [7] = Kinetic study of [6]-shogaol metabolism to M6 in mouse liver microsomes; type: in vitro ADME, CD-1 mouse; conditions: mouse liver microsomes 0.1 mg/mL, [6]-shogaol 7.8 to 2000 µM, 30 min
# [8] = Kinetic study of [6]-shogaol metabolism to M6 in dog liver microsomes; type: in vitro ADME, beagle dog; conditions: dog liver microsomes 0.1 mg/mL, [6]-shogaol 7.8 to 2000 µM, 30 min
# [9] = tested on: H-1299 human lung cancer cells; assay: Induction of apoptosis; type: cell-based; conditions: H-1299, 10 µM compound, 24 hours
# Summary of the method: (§2)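 Cells in McCoy's 5A with 10% FBS, 1% penicillin/streptomycin and 1% glutamine were seeded at 5000 cells/well and allowed to attach overnight at 37°C. They were then exposed to test compound in DMSO, diluted in medium, for 24 h. Lysates were spun at 300 g for 10 min and run in a histone–DNA sandwich ELISA (anti-histone-biotin/anti-DNA-POD, 2 h RT; ABTS 15 min; A430). Triplicate; fold over DMSO control, mean ± SD.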
# [10] = tested on: H-1299 human lung cancer cells; assay: MTT growth inhibition, human lung cancer cells; type: cell-based; conditions: read-out: IC50, cell viability (MTT); H-1299, 24 hours, 0 to 80 µM
# [11] = tested on: HCT-116 human colon cancer cells; assay: MTT growth inhibition, human colon cancer cells; type: cell-based; conditions: read-out: IC50, cell viability (MTT); HCT-116, 24 hours, 0 to 80 µM
# [12] = tested on: HCT-116 human colon cancer cells; assay: Induction of apoptosis; type: cell-based; conditions: HCT-116, 10 µM compound, 24 hours
# Summary of the method: as §2
Relative abundance of metabolite formed from [6]-shogaol [1],Relative abundance of metabolite formed from [6]-shogaol [2],Relative abundance of metabolite formed from [6]-shogaol [3],Relative abundance of metabolite formed from [6]-shogaol [4],Relative abundance of metabolite formed from [6]-shogaol [5],Km at 30 min [6],IC50 [10],IC50 [11],Structure (SMILES),Vmax of M6 formation [7],Vmax of M6 formation [8],Induction of apoptosis compared to DMSO control [9],Induction of apoptosis compared to DMSO control [12]
very minor,abundant,very minor,very minor,abundant,,,,"CCCCCCCC(=O)/C=C/c1ccc(O)c(OC)c1 [M15, (E)-1-(4'-hydroxy-3'-methoxyphenyl)-dec-1-en-3-one]",,,,
minor,major metabolite,minor,smallest amount,minor,,,,"CCCCC/C=C/C(=O)/C=C/c1ccc(O)c(OC)c1 [M14, (1E, 4E)-1-(4'-hydroxy-3'-methoxyphenyl)-deca-1,4-dien-3-one]",,,,

# The remaining lines, values behind:
Structure (SMILES),Relative abundance of metabolite formed from [6]-shogaol [1],Relative abundance of metabolite formed from [6]-shogaol [2],Relative abundance of metabolite formed from [6]-shogaol [3],Relative abundance of metabolite formed from [6]-shogaol [4],Relative abundance of metabolite formed from [6]-shogaol [5],Km at 30 min [6],IC50 [10],IC50 [11],Vmax of M6 formation [7],Vmax of M6 formation [8],Induction of apoptosis compared to DMSO control [9],Induction of apoptosis compared to DMSO control [12]
"CCCCCC=CC(O)CCc1ccc(O)c(OC)c1 (stereo not drawn) [M6, 1-(4'-hydroxy-3'-methoxyphenyl)-4-decen-3-ol]",dominant peak,minor metabolite,dominant peak,intermediate relative amount,intermediate relative amount,45.6 µM,,,4.10 +/− 0.19 nanomoles per minute per milligram liver microsomes,7.33 +/− 0.43 nanomoles per minute per milligram liver microsomes,,
CCCCC/C=C/C(=O)CCc1ccc(O)c(OC)c1 [[6]-shogaol],,,,,,,17.3 µM,19.9 µM,,,~2 fold,1 fold
"CCCCCCCC(=O)CCc1ccc(O)c(OC)c1 [M11, 1-(4'-hydroxy-3'-methoxyphenyl)-decan-3-one]",minute amounts,minute amounts,very minor product,major product,very minor product,,,,,,,
